Three compounds from ChEMBL document CHEMBL2321722 (J Med Chem, 2013) can be followed below.

Series [1] can be described thus: Lipophilicity, log D of the compound. It is filed as physicochemical. Conditions: octanol/water.
A short description of series [2]: Dissociation constant, pKa of the compound at acidic pH by pressure-assisted capillary electrophoresis. The class given is physicochemical. The method, boiled down: (§1)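 Ionization constants from a high-throughput screen using pressure-assisted capillary electrophoresis with mass spectrometry detection; stated accuracy ±0.2 pKa units.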
The nature of series [3]: Dissociation constant, pKa of the compound at basic pH by pressure-assisted capillary electrophoresis. It is filed as physicochemical. The method, boiled down:
as §1

Series [4] in a line: Apparent permeability from apical to basolateral side in human Caco2 cells at pH 6.5 by LC/MS analysis. The class given is ADME, cell-based. Conditions: Caco-2, pH 6.5.
The target in series [5] is T1, Plasminogen (Homo sapiens, UniProt P00747). In words: Inhibition of human Glu-plasminogen/fibrinogen interaction in HEPES buffer assessed as inhibition of lysis of thrombin-induced clot preincubated for 15 mins prior to thrombin addition measured for 15 hrs by clot-lysis buffer assay.
T1 sequence (P00747 97-580 limits assumed): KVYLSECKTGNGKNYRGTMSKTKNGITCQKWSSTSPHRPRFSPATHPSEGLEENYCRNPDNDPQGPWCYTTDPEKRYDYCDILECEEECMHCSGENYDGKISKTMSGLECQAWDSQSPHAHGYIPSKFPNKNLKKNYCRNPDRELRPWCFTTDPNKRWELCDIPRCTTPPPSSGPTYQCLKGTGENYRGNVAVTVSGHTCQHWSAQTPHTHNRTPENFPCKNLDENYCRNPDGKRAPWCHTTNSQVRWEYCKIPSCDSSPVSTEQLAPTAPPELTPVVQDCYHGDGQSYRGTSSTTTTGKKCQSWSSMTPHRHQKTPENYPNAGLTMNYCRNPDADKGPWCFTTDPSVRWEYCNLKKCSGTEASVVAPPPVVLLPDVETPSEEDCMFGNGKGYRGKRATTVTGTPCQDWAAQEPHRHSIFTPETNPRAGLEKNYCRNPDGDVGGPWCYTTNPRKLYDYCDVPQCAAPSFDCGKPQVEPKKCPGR
T1 sequence (P00747 581-810 limits assumed): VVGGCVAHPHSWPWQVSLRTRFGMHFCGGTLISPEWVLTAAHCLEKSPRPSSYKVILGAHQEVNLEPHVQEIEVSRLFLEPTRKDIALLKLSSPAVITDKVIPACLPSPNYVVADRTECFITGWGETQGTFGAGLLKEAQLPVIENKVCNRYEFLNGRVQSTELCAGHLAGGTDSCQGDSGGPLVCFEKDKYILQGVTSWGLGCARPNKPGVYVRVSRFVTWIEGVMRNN
Series [6] has as its target T1, Plasminogen. In words: Inhibition of plasminogen/fibrinogen interaction in pooled citreated human platelet-poor plasma assessed as inhibition of lysis of CaCl2/t-PA-induced clot by microtiter plate analysis. The class given is cell-free.

As to `Oc1cc(C2CCNCC2)on1`, the log distribution coefficient (logD) in series [1] is < 0. In addition, the results for the pKa in series [2] and in series [3] were 4 and 10.5, respectively.

For `NC[C@H]1CC[C@H](C(=O)O)CC1` [TRANEXAMIC ACID], the results for the pKa in series [2] and in series [3] were 4.1 and 9.7, respectively. In addition, the Papp A→B in series [4] is 78.3 nm/s.

Regarding `C1CC(c2nnn[nH]2)CCN1`, the IC50 in series [5] and in series [6] was > 100 µM throughout. Further, the pKa in series [2] was found to be 4.3; in series [3], 10.7.
